Assay outcomes deposited in PubChem BioAssay by several laboratories.
HTR1A agonist = agonists of human 5-HT1a serotonin receptor. P08908. CHO 5-HT1a Ga15 NFAT-bla reporter, FRET ratio; 0% basal, 100% maximal reference agonist. activation, % at 10 µM. actives 0.56% (n = 65,000);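 active = activation above the screen-wide mean activation plus 3 SD, cut at about 19% in these data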;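 also: 0% = DMSO wells and 100% = 5-CT at EC100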
SKBR3 24h inh = SK-BR-3 proliferation inhibitors. SK-BR-3 viability, CellTiter-Glo ATP luminescence, 24 h; hits give low values. viability, % at 10 µM. actives 0.47% (n = 41,000). AID 847;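 active = viability at or below the median of all test compounds minus 3 SD, in both replicates if run twice, cut at about 45% in these data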;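 also: 100% = median untreated cell wells and 0% = median positive control drug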
5-HT1A blocker = 5-HT1a (human) receptor antagonism. CHO 5-HT1a Ga15 NFAT-bla reporter, antagonist mode. P08908. AID 612. inhibition, % at 10 µM. actives 0.68% (n = 62,000);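 active = inhibition above the mean of all tested compounds plus 3 SD, cut at about 43% in these data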;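 also: receptor stimulated by 5-CT agonist at 100 nM near EC80; beta-lactamase reporter measured by ratiometric fluorescence of a cleavable substrate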
5HT1E ag = agonists of human 5-HT1E serotonin receptor. AID 574. actives 0.69% (n = 65,000). P28566. activation, % at 6 µM. CHO 5-HT1E Ga15 NFAT-bla reporter, FRET; 0% DMSO wells, 100% control agonist wells;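 active = activation above a set limit, the screen-wide mean activation plus 3 SD, cut at about 8.5% in these data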;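 also: 100% = positive control agonist at 1 µM giving full maximal response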
Target sequence (P28566 whole entry, looked up): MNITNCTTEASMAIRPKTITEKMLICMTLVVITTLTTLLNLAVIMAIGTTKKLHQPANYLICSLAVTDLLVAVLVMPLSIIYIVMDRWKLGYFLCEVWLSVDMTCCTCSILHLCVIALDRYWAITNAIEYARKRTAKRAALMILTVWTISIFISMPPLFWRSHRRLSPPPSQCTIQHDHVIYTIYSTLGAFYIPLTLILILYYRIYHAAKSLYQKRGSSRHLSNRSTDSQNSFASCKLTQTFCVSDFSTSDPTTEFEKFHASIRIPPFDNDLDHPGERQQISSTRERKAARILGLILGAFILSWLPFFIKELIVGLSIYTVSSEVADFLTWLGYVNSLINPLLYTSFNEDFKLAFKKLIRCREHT
5HT1E antag = antagonists of human 5-HT1E serotonin receptor. P28566. CHO 5-HT1E Ga15 NFAT-bla reporter, FRET, antagonist. inhibition, % at 6 µM. actives 0.99% (n = 65,000);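 active = inhibition above a set limit, the mean inhibition across every tested compound plus 3 SD, cut at about 29% in these data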;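 also: signal is the 460 over 535 nm emission ratio of beta-lactamase substrate; 0% = agonist plus DMSO wells and 100% = wells without agonist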
HEK293 NFkB inh = inhibitors of the PMA/ionomycin-induced NF-kB reporter in HEK293 cells. HEK-293 NF-kB luciferase reporter, luminescence. actives 0.21% (n = 62,000). inhibition, % at 3 µM. AID 465;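 active = inhibition above the mean of all tested compounds plus 3 SD, cut at about 40% in these data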;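 also: 0% = stimulated DMSO wells and 100% = 10 µM reference inhibitor 5653914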
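System: NF-kB luciferase reporter HEK-293 cells | Replication: Single test | Control set: DMSO vs reference inhibitor | Evaluation: % inhibition | Schedule: 1 h pretreatment, 16 h stimulation, 37 °C | Probe or stimulus: PMA with ionomycin | Compound dosing: One dose, 3 µM | Detection: Luciferase luminescence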
The depositor's hits bear a star; / = no result given. In the library only some 2.9% were active in any assay of this set; here they are far more common.

SMILES	HTR1A agonist	SKBR3 24h inh	5-HT1A blocker	5HT1E ag	5HT1E antag	HEK293 NFkB inh
O=C(NC1CCCC1)C(c1ccsc1)N(Cc1ccco1)C(=O)Cc1cccs1 (stereo not drawn)	-1.1	107.1	58.1*	-0.4	6.4	16.0
Cc1ccc(C)c(N2CCN(C(c3ccncc3)c3nnnn3Cc3ccccc3)CC2)c1 (stereo not drawn)	0.1	/	-174.0	36.5*	1.8	-9.4
O=C(NCC1COc2ccccc2O1)C1CCCN(S(=O)(=O)c2cnc[nH]2)C1 (stereo not drawn)	0.7	/	7.5	-0.8	11.3	-0.5
Cc1ccc2[nH]c3c(N4CCCCCC4)ncnc3c2c1	1.9	94.0	/	-0.4	31.9*	/
O=c1nc(-c2ccccc2)n(-c2ccccc2)c2ncccc12	-0.9	/	2.3	-0.1	1.6	13.1
O=C(NCCCn1ccnc1)c1ccncc1	0.3	95.4	0.3	0.7	-7.3	15.5
CCOC(=O)c1[nH]c(C)c(C(=O)N2CCN(C(=O)OCC)CC2)c1CC	-0.9	94.2	-11.9	-0.8	-8.0	-3.7
CSc1nc2[nH]c3c(c2c2nnnn12)CCCC3	1.0	92.2	/	-0.6	35.8*	/
CCOC(=O)CSc1nc2c(sc(=S)n2Cc2ccco2)c(=O)n1-c1ccccc1	0.2	/	55.1*	-1.8	9.3	11.9
O=C(C1CCCN(S(=O)(=O)c2ccc(Br)s2)C1)N1CCCCCC1 (stereo not drawn)	36.6*	/	5.7	-1.1	1.8	9.0
c1ccc2c(c1)[nH]c1c(N3CCC4(CC3)OCCO4)ncnc12	4.0	77.4	/	-0.7	22.4	/
CN1C(=O)c2cccc(NC(=O)Cc3ccccc3)c2C1=O	0.6	/	-7.2	1.3	7.2	10.3
COCCNC(=O)Cn1cnc2sc(C)c(S(=O)(=O)N3CCC(C)CC3)c2c1=O	-0.2	44.9	2.4	-0.4	-7.4	12.3
Cc1c(C(=O)N2CCOCC2)[nH]c2c1C(=O)CC(c1ccccc1Cl)C2 (stereo not drawn)	-0.6	89.0	19.7	40.0*	9.9	21.2
CC(=O)Nc1cccc(-c2nc3ccc(NC(C)=O)cc3[nH]2)c1	-1.3	/	-0.3	-0.1	-5.3	7.7
CCOc1ccccc1NC(=O)C1=C(C)NC(=O)NC1c1cccc(OC)c1OC (stereo not drawn)	-3.8	23.3*	-1.8	0.2	-5.9	-3.2
CC1(C2(O)CC(c3ccccc3)ON2)CCCCC1 (stereo not drawn)	3.2	91.9	/	-0.8	36.7*	/
Cc1ccc(C)c(N(CC(=O)NC2CCCCC2)C(=O)CCC(=O)Nc2ccccn2)c1	-1.6	76.7	1.7	1.4	-0.9	15.1
CC(=O)Nc1nc2n(n1)C(c1ccccc1)C=C(c1ccccc1)N2 (stereo not drawn)	-2.4	104.2	30.3	-0.8	34.2*	9.2
CCOC(=O)CSc1nc2ccccc2c(=O)n1Cc1ccco1	-0.5	/	0.9	0.4	11.6	11.2
COc1ccc(C2CC(O)(C(C)(C)O)NO2)cc1 (stereo not drawn)	-3.3	/	-1.6	-1.3	1.8	-6.6
O=C(Nc1cccc(S(=O)(=O)c2cccc(NC(=O)C3CC3)c2)c1)C1CC1	0.3	91.8	-1.6	0.3	-8.5	3.5
Cn1c(C(=O)NCCCN2CCN(c3ccc(F)cc3)CC2)cc2c(=O)n(C)c3ccccc3c21	13.9	/	65.4*	1.2	2.2	10.6
O=C(NCCc1c[nH]c2ccccc12)c1c(Cl)nc2sccn12	18.6	86.3	-9.3	-1.5	33.3*	-4.9
CC(=O)N1CCN(c2ccc(Nc3ncnc4c3oc3ccccc34)cc2)CC1	13.4	108.3	14.5	-0.5	27.6	17.9
SMILES	HTR1A agonist	SKBR3 24h inh	5-HT1A blocker	5HT1E ag	5HT1E antag	HEK293 NFkB inh
Cc1ccc(-c2nnn(CC(=O)N(Cc3cccs3)C(C(=O)NC3CCCC3)c3ccco3)n2)o1 (stereo not drawn)	1.7	98.0	17.4	0.6	17.2	6.3
Cc1ccc(-c2c3c(=O)n(C)c(=O)n(C)c3c3c(C)cc(C)nn23)cc1	-2.0	80.8	7.8	0.3	11.0	8.3
CCNc1nc(NC(C)C)nc(Oc2ccc(OCCOc3ccccc3)nn2)n1	-2.4	/	7.4	-0.2	19.4	11.2
CN(C)S(=O)(=O)c1ccc(S(=O)(=O)N(Cc2ccccn2)Cc2ccco2)cc1	0.6	102.1	9.5	-0.9	11.0	17.8
O=S(=O)(Cc1ccc(Cl)cc1)N1CCCC1	-2.1	83.2	-4.5	-0.7	1.7	2.7
O=C(NC1CCCCC1)C(c1ccco1)N(Cc1cccs1)C(=O)Cn1nnc2ccccc21 (stereo not drawn)	-3.3	83.6	46.4*	-0.7	7.5	15.5
CCOC(=O)Cc1csc(NC(=O)c2cnc3scc(C)n3c2=O)n1	-1.8	99.5	-8.4	-1.6	-2.4	9.2
CCC(=O)N1CCc2cc(OC)c(OC)cc2C1COc1ccc(C(=O)OC)cc1 (stereo not drawn)	1.1	/	18.1	-1.0	37.4*	15.4
COc1cccc(Cn2c(N)c(C#N)c3nc4ccccc4nc32)c1OC	7.7	89.0	-11.2	3.5	32.8*	10.7
COc1ccc(C2=NOC(C(=O)N3CCN(c4ccccc4OC)CC3)C2)cc1 (stereo not drawn)	-1.8	/	-4.3	-0.3	0.5	-0.4
CCCSC1=C(C#N)C(c2ccc(OC)cc2)C2=C(CC(C)(C)CC2=O)N1 (stereo not drawn)	-0.9	80.9	/	0.9	49.8*	/
CN1CCN(c2nc(-c3ccncc3)nc3ccccc23)CC1	4.0	81.3	-3.9	9.1*	6.2	5.6
COc1ccc(N2CC(C)Cn3c2nc2c3c(=O)n(CCc3ccccc3)c(=O)n2C)cc1 (stereo not drawn)	2.0	93.5	-4.1	12.3*	12.6	21.2
COc1ccc(NC(=O)CSc2nccn2-c2ccccc2)c(OC)c1	-4.2	/	9.9	21.9*	21.7	0.6
COc1ccc(N(C)C(=O)CCS(=O)(=O)c2cccc3nonc23)c(OC)c1	-0.7	70.8	-3.6	0.7	-3.3	18.2
Cc1nn(-c2ccccc2)c(C)c1NS(=O)(=O)c1ccccc1	-1.3	100.2	10.5	-0.8	36.0*	7.5
O=C(N1CCN=C1SCc1cccnc1)C12CC3CC(CC(C3)C1)C2	0.8	128.9	1.3	0.8	-0.3	17.4
Cc1cc(Nc2cccc(F)c2)nc(-c2ccccc2O)n1	-1.8	76.0	36.6	0.0	31.1*	2.6
COC(=O)c1ccccc1NC(=O)Cn1c(-c2nonc2N)nc2ccccc21	-2.3	79.2	74.0*	-1.4	80.7*	33.6
Nc1c(C(=O)NCCN2CCOCC2)c2nc3ccccc3nc2n1CCc1ccccc1	24.2*	86.1	-40.8	5.7	-12.5	5.1
COc1cccc(/C=N/n2c(C)nc3ccccc3c2=O)c1O	-1.9	87.6	9.1	-0.5	4.1	-6.5
CCOC(=O)N1CCN(CC(=O)Nc2ccc(C)c(Br)c2)CC1	0.6	70.8	3.6	-0.4	-10.0	3.7
Cc1cc(C)n(-c2nncn2/N=C/c2ccccc2F)n1	-1.9	98.1	54.7*	-1.6	12.4	15.9
CCCc1nnc(SCc2ccc(OC)cc2)n1N	-0.6	101.4	6.3	0.1	-6.9	8.6
COC(=O)c1ccc(OCC2c3cc(OC)c(OC)cc3CCN2C(=O)c2ccco2)cc1 (stereo not drawn)	3.1	/	23.1	0.2	36.2*	13.8
CCOC(=O)c1c(C)n(OCc2ccccc2)c2ccc3c(no[n+]3[O-])c12	-1.1	99.2	2.4	1.1	-0.3	15.1
Cc1oc(C(=O)O)cc1COc1cccc2cccnc12	-3.4	/	-2.8	-0.1	1.9	21.1
